Measured values as given in ChEMBL document CHEMBL1944596, “7,8-dichloro-1-oxo-β-carbolines as a versatile scaffold for the development of potent and selective kinase inhibitors with unusual binding modes” (J Med Chem, 2012).
Active and inactive are the calls of the source.

What was measured:
[1] = biological target: T1, Dual specificity tyrosine-phosphorylation-regulated kinase 2 (Homo sapiens) (UniProt Q92630); assay: Binding affinity to DYRK2 assessed as change in thermal denaturation at 10 uM by thermal stability shift assay
T1 sequence (whole entry): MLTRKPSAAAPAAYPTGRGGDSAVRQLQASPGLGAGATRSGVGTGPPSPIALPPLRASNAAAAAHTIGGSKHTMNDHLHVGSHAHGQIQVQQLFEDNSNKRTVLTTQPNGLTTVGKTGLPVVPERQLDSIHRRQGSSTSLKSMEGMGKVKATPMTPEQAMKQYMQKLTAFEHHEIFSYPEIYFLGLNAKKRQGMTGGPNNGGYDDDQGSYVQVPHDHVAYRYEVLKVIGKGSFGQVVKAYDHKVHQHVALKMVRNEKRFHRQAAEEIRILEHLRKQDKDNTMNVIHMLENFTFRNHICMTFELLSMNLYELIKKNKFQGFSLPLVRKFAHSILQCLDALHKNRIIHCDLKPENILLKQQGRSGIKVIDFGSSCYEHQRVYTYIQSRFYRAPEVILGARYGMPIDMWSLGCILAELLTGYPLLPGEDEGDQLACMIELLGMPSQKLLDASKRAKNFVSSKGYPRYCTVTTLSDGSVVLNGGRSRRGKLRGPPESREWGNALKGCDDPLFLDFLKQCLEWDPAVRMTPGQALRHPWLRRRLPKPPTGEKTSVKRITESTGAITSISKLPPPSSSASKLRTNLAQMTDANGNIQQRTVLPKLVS
Outline: (§1)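 Each compound was screened across a kinase panel by thermal stability shift assay. The read-out was the shift in protein melting temperature (ΔTm, in °C) relative to the unliganded kinase. A ΔTm of 4.0 °C served as the hit cutoff.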

[2] = biological target: Tyrosine-protein kinase Fes/Fps (Homo sapiens) (UniProt P07332); assay: Binding affinity to FES assessed as change in thermal denaturation at 10 uM by thermal stability shift assay; outline: as §1
Tyrosine-protein kinase Fes/Fps (Homo sapiens), sequence (P07332 whole entry): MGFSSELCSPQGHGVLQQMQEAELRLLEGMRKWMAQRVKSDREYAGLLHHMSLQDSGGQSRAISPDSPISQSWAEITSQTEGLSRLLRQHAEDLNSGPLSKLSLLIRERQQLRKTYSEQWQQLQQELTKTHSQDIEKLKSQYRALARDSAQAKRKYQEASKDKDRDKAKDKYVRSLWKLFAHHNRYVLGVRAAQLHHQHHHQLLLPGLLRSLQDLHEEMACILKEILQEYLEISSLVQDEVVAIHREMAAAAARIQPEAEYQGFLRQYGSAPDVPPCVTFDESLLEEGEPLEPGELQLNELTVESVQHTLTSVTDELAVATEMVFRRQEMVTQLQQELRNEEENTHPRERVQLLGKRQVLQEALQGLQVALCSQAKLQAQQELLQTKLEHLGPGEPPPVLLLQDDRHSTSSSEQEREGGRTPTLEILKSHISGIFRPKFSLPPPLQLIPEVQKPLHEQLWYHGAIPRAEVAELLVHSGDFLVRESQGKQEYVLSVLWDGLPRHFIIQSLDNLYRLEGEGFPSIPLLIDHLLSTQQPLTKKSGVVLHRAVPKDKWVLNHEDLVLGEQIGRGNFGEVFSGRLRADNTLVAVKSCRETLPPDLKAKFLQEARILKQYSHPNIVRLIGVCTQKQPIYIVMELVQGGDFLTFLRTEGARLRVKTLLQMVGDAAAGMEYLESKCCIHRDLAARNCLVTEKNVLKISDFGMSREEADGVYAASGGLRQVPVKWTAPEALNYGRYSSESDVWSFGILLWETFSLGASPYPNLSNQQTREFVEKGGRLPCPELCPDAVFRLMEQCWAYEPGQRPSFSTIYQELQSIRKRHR

[3] = biological target: Dual specificity protein kinase CLK1 (Homo sapiens) (UniProt P49759); assay: Binding affinity to CLK1 assessed as change in thermal denaturation at 10 uM by thermal stability shift assay; outline: as §1
Dual specificity protein kinase CLK1 (Homo sapiens), sequence (P49759 whole entry, looked up): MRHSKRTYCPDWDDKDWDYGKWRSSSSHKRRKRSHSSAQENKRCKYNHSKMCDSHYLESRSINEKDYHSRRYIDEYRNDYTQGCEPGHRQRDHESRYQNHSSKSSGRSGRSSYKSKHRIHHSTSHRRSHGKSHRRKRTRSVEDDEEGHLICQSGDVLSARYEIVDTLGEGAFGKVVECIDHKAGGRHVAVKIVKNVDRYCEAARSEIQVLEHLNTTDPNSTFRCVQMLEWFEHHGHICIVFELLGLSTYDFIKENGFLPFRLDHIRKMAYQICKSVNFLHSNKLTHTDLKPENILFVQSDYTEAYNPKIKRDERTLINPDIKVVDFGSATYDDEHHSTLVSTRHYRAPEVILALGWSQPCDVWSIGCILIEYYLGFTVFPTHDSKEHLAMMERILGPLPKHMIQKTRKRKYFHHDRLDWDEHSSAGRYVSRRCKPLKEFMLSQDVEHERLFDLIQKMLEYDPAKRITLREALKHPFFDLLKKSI

[4] = biological target: T2, Serine/threonine-protein kinase 17A (Homo sapiens) (UniProt Q9UEE5); assay: Binding affinity to DRAK1 assessed as change in thermal denaturation at 10 uM by thermal stability shift assay; outline: as §1
T2 sequence (whole entry): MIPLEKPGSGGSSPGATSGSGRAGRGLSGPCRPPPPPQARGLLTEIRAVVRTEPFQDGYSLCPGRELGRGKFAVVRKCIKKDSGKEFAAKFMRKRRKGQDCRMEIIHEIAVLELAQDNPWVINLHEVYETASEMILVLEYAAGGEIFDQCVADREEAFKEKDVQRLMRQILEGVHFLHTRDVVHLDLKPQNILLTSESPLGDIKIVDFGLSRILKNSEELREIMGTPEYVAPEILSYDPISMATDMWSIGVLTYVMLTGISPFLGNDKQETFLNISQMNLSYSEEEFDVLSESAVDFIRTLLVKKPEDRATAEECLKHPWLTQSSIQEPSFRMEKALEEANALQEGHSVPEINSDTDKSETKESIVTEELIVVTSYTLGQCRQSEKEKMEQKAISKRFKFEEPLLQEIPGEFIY

[5] = biological target: Receptor-type tyrosine-protein kinase FLT3 (Homo sapiens) (UniProt P36888); assay: Inhibition of FLT3 using ATP as substrate
[6] = biological target: T3, cAMP-dependent protein kinase catalytic subunit PRKX (Homo sapiens) (UniProt P51817); assay: Binding affinity to PRKX assessed as change in thermal denaturation at 10 uM by thermal stability shift assay; outline: as §1
T3 sequence (whole entry): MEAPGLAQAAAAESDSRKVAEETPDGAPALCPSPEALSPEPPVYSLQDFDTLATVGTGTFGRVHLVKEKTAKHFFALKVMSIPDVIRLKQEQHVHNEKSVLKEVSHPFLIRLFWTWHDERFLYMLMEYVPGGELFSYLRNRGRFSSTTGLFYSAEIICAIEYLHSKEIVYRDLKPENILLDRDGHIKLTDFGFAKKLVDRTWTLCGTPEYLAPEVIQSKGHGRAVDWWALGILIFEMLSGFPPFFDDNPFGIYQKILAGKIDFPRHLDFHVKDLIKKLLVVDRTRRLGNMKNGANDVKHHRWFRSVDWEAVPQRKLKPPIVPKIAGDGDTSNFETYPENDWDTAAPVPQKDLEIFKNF

[7] = biological target: Casein kinase II subunit alpha' (Homo sapiens) (UniProt P19784); assay: Binding affinity to CK2alpha2 assessed as change in thermal denaturation at 10 uM by thermal stability shift assay; outline: as §1
Casein kinase II subunit alpha' (Homo sapiens), sequence (P19784 whole entry, looked up, canonical isoform): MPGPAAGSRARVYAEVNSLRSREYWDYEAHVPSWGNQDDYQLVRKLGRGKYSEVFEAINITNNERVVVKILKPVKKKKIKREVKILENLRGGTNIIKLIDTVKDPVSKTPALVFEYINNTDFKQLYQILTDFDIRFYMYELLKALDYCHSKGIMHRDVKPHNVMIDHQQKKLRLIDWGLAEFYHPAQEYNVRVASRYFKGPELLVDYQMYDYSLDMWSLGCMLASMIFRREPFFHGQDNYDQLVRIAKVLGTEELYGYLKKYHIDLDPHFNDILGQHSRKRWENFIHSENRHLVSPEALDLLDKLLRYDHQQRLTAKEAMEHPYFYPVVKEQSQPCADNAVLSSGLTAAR

[8] = biological target: Phosphatidylinositol 4,5-bisphosphate 3-kinase catalytic subunit beta isoform (Homo sapiens, UniProt P42338); assay: Inhibition of PI3Kbeta using ATP as substrate
[9] = biological target: MAP kinase-activated protein kinase 5 (Homo sapiens, UniProt Q8IW41); assay: Inhibition of MK5 using ATP as substrate
MAP kinase-activated protein kinase 5, sequence (Q8IW41 whole entry): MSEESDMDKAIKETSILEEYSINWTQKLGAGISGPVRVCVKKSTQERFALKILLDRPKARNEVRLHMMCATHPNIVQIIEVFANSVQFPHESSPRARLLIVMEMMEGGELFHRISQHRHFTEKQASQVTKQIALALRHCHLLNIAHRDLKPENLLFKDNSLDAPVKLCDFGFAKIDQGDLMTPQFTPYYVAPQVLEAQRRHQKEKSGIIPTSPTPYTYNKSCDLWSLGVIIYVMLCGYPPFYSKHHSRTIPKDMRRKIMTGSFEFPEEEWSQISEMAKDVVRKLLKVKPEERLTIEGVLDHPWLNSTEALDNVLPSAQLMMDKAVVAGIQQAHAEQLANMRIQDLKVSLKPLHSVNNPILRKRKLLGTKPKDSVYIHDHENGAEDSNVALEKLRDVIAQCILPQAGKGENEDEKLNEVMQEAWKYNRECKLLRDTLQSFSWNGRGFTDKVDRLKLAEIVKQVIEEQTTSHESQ

[10] = biological target: Protein kinase C alpha type (Homo sapiens, UniProt P17252); assay: Inhibition of PKCalpha using ATP as substrate
[11] = system: K562; assay: Growth inhibition of human K562 cells after 48 hrs by WST-1 assay; format: functional, cell-based; details: K562, 48 h
Outline: (§2)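 Compound (0–10 μM) added to the culture medium and incubated 48 h. Proliferation and viability read by WST-1 reagent. Survival expressed as percentage of control cultures and IC50 derived by curve fitting.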

[12] = Inhibition of S6K using ATP as substrate
[13] = system: MV4-11; assay: Inhibition of PIM-mediated 4E-BP1 phosphorylation in human MV4-11 cells after 180 mins by Western blot analysis; format: cell-based
Outline: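 MV4;11 cells at 5 × 10^5/mL in RPMI 1640 with 10% FCS, 37 °C, 5% CO2, treated at 0–10 μM for varied times. Lysed on ice in Triton X-100 buffer with NaF, Na3VO4 and protease inhibitors. 50 μg protein run on 15% SDS–PAGE and blotted for phospho-4E-BP1 with HRP chemiluminescence. Reprobed for total 4E-BP1 and β-actin as loading controls.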

[14] = biological target: Serine/threonine-protein kinase pim-2 (Homo sapiens, UniProt Q9P1W9); assay: Inhibition of PIM2 using ATP as substrate
Serine/threonine-protein kinase pim-2, sequence (Q9P1W9 whole entry): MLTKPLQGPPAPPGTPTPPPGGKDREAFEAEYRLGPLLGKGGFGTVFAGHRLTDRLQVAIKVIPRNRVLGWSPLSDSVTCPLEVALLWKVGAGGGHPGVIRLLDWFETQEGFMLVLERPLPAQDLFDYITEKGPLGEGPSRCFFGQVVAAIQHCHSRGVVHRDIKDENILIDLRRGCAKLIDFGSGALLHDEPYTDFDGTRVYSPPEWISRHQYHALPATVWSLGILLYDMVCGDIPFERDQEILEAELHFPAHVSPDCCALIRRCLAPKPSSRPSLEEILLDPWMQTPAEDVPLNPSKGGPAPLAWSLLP

[15] = Growth inhibition of human RS4:11 cells after 48 hrs by WST-1 assay; format: functional, cell-based; details: RS4-11, 48 h; outline: as §2
[16] = biological target: Protein kinase C theta type (Homo sapiens, UniProt Q04759); assay: Inhibition of PKCtheta using ATP as substrate
[17] = Inhibition of PKA using ATP as substrate
[18] = biological target: Serine/threonine-protein kinase pim-3 (Homo sapiens, UniProt Q86V86); assay: Inhibition of PIM3 using ATP as substrate
[19] = Growth inhibition of human SEM cells after 48 hrs by WST-1 assay; format: functional, cell-based; outline: as §2
[20] = biological target: Rho-associated protein kinase 2 (Homo sapiens, UniProt O75116); assay: Inhibition of ROCK2 using ATP as substrate
[21] = biological target: Vascular endothelial growth factor receptor 2 (Homo sapiens, UniProt P35968); assay: Inhibition of KDR using ATP as substrate
Vascular endothelial growth factor receptor 2, sequence (P35968 whole entry): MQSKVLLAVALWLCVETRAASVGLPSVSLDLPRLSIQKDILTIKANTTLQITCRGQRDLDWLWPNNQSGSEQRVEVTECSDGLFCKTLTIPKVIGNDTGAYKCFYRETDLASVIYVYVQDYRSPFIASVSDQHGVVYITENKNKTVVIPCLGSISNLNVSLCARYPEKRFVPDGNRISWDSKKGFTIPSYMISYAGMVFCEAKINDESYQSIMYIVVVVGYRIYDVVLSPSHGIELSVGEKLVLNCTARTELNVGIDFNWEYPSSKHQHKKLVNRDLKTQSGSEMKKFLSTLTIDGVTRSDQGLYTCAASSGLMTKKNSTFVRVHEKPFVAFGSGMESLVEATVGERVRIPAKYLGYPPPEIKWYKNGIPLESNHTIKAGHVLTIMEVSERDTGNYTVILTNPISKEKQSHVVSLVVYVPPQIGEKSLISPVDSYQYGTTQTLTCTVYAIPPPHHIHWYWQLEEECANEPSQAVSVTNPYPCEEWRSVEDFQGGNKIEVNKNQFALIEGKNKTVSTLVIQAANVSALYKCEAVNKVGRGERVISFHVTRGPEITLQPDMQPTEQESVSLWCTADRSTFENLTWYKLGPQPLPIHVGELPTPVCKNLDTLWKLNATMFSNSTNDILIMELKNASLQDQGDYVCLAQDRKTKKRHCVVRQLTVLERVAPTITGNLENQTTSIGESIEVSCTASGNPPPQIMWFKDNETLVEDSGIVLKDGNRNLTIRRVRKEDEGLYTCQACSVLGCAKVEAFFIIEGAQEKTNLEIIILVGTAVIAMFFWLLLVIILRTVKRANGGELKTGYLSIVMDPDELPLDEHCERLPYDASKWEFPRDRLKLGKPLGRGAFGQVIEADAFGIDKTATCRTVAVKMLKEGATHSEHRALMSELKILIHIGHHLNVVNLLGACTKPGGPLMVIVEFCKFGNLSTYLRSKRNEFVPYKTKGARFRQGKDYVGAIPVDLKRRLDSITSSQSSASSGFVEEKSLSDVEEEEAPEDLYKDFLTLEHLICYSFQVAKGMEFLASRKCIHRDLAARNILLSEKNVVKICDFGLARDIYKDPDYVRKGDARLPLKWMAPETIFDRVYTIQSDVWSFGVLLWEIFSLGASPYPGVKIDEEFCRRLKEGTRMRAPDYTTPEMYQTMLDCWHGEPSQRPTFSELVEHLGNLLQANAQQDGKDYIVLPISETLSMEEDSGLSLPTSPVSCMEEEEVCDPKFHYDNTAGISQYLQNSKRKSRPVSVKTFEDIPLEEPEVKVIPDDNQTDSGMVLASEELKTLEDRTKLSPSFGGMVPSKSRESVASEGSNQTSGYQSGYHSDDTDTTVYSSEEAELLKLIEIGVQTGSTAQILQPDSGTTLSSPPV

Row | SMILES | ΔTm [1] [°C] | ΔTm [2] [°C] | ΔTm [3] [°C] | ΔTm [4] [°C] | ΔTm [6] [°C] | ΔTm [7] [°C] | further results
1 | Cn1c2c(c3ccccc31)C(C#N)C(C)(C)NC2=O (stereo unspecified) | 0.5 | 0 | 2.4 | 0.5 | 0.5 | 0.7 | –
2 | CC(=O)NCC1c2c(n(C)c3c(Cl)c(Cl)ccc23)C(=O)NC1(C)C (racemic) | 0.9 | 0.4 | 2.6 | 0.9 | 0.7 | 1 | –
3 | Cn1c2c(Cl)c(Cl)ccc2c2cn[nH]c(=O)c21 | 1.6 | 0.2 | 3.9 | 3.5 | 0.3 | 2.1 | –
4 | Cn1c2c(Cl)c(Cl)ccc2c2cc[nH]c(=O)c21 | 4.1 | 0.1 | 4.6 | 6.2 | 0.3 | 2 | –
5 | CC1(C)NC(=O)c2[nH]c3c(Cl)c(Cl)ccc3c2C1C#N (stereo unspecified) | 1.3 | -0.2 | 5.3 | 3 | 1.2 | 1.9 | –
6 | Cn1c2c(Cl)c(Cl)ccc2c2cc(N)[nH]c(=O)c21 | 2.4 | 0.4 | 5.9 | 6.9 | 0.8 | 3 | –
7 | Cn1c2c(c3ccc(Cl)c(Cl)c31)C(C#N)C1(CCNCC1)NC2=O (racemic) | 3.6 | 4 | 7 | 4.3 | 5.8 | 4.2 | IC50 [8]: 8600 nM; IC50 [9]: 1700 nM; IC50 [10]: 2200 nM; IC50 [11]: 6490 nM; IC50 [12]: 230 nM; inhibition [13]: Dose-dependent effect; IC50 [14]: 240 nM; IC50 [15]: 3570 nM; IC50 [16]: 1400 nM; IC50 [17]: 77 nM; IC50 [18]: 90 nM; IC50 [19]: 4680 nM; IC50 [20]: 220 nM; IC50 [21]: 7200 nM
8 | Cn1c2c(c3ccc(Cl)c(Cl)c31)C(CN)C(C)(C)NC2=O (racemic) | 0.2 | 0.3 | 5.1 | 7.5 | 3.3 | 0.5 | –
9 | N#CC1c2c([nH]c3c(Cl)c(Cl)ccc23)C(=O)NC12CCCCC2 (racemic) | 1.4 | -0.4 | 5.4 | 2.2 | 1 | 1.2 | –

Continued, in another order:

Row | ΔTm [1] [°C] | ΔTm [2] [°C] | ΔTm [3] [°C] | ΔTm [4] [°C] | ΔTm [6] [°C] | ΔTm [7] [°C] | SMILES | further results
10 | 1.3 | 0.5 | 5.7 | 2.7 | 3.3 | 2.7 | CN1CCC2(CC1)NC(=O)c1c(c3ccc(Cl)c(Cl)c3n1C)C2C#N (racemic) | inhibition [5]: inactive
11 | 0.6 | 0 | 3.5 | 2.6 | 0.8 | 1 | CCC1(CC)NC(=O)c2c(c3ccc(Cl)c(Cl)c3n2C)C1C#N (stereo unspecified) | –
12 | 2 | -0.3 | 6.4 | 5.8 | 2.8 | 2.1 | Cn1c2c(c3ccc(Cl)c(Cl)c31)C(C#N)C(C)(C)NC2=O (stereo unspecified) | –
13 | 0.3 | 0.4 | 0.5 | 0.6 | 0.3 | 0.3 | Cn1c2c(c3ccc(Cl)c(Cl)c31)C(C#N)C1(CCN(C(=O)OC(C)(C)C)CC1)NC2=O (racemic) | –
14 | 0.9 | 0.7 | 4 | 1.6 | 3.1 | 1.8 | CCN1CCC2(CC1)NC(=O)c1c(c3ccc(Cl)c(Cl)c3n1C)C2C#N (racemic) | –
15 | 1 | 0 | 4.6 | 2.7 | 1.4 | 1 | Cn1c2c(c3ccc(Cl)c(Cl)c31)C(C#N)C1(CCOCC1)NC2=O (stereo unspecified) | –
16 | 0.7 | 0 | 4.8 | 2 | 0.7 | 1 | Cn1c2c(c3ccc(Cl)c(Cl)c31)C(C#N)C1(CCCC1)NC2=O (stereo unspecified) | –
